Reference: ChEMBL document CHEMBL3352325, “Synthesis and biological evaluation of novel aniline-derived asiatic acid derivatives as potential anticancer agents” (Eur J Med Chem, 2014)
Calls of active or inactive are those of the source. The rule behind the calls is not given here.

What was measured:
MGC-803 = assay: Cytotoxicity against human MGC803 cells after 48 hrs by MTT assay; type: functional, cell-based; conditions: MGC-803, 48 h
How it was run: (§1)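 Cells grown in medium with 10% heat-inactivated FBS, 5% CO2, 37 °C. Compounds given in medium with 1% DMSO at 1.25–20 graded concentrations; 1% DMSO medium served as control. MTT (5 mg/mL) added, formazan dissolved in DMSO, absorbance read at 570/630 nm. Survival expressed relative to negative control. IC50 by Bliss method (n=5), at least three independent experiments, mean ± SD.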

NCI-H460 = assay: Cytotoxicity against human NCI-H460 cells after 48 hrs by MTT assay; type: functional, cell-based; conditions: NCI-H460, 48 h; how it was run: as §1
HepG2 [1] = assay: Cytotoxicity against human HepG2 cells after 48 hrs by MTT assay; type: functional, cell-based; conditions: HepG2, 48 h; how it was run: as §1
HeLa = assay: Cytotoxicity against human HeLa cells after 48 hrs by MTT assay; type: functional, cell-based; how it was run: as §1
[2] = Cytotoxicity against human SMMC-7404 cells after 48 hrs by MTT assay; type: functional, cell-based; conditions: SMMC-7404, 48 h; how it was run: as §1
HUVEC = assay: Cytotoxicity against human HUVEC cells after 48 hrs by MTT assay; type: cell-based; how it was run: as §1
HepG2 [3] = assay: Induction of apoptosis in human HepG2 cells assessed as early apoptotic cells at 10 uM after 12 hrs by flow cytometry (reference value: 2.1 %); type: functional
How it was run: (§2)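 HepG2 cells treated 12 h at 10 or 20 µM, with untreated control. Stained with annexin V-FITC plus PI for 30 min at 25 °C in the dark. Quadrant percentages read by flow cytometry.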

HepG2 [4] = assay: Induction of apoptosis in human HepG2 cells assessed as change in membrane integrity using acridine orange/ethidium bromide staining at 20 uM after 12 to 24 hrs by fluorescence microscopy; type: functional, cell-based
How it was run: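 HepG2 cells on coverslips treated with 20 µM in medium with 10% FBS for 12 or 24 h, with untreated 24 h control. Stained with AO/EB and examined by fluorescence microscopy: green = live, green-yellow = early apoptotic, orange = late apoptotic or necrotic.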

HepG2 [5] = assay: Induction of apoptosis in human HepG2 cells assessed as condensation of nucleus using hoechst staining at 20 uM after 12 to 24 hrs by fluorescence microscopy; type: functional, cell-based
How it was run: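 HepG2 cells on coverslips treated at 20 µM for 12 or 24 h, with untreated 24 h control. Fixed in 4% paraformaldehyde for 10 min, then stained with Hoechst 33258 for 5 min. Nuclei viewed by fluorescence microscopy at 350 nm excitation and 460 nm emission.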

HepG2 [6] = assay: Induction of apoptosis in human HepG2 cells assessed as change in morphology at 20 uM after 12 to 24 hrs using JC-1 staining by fluorescence microscopy; type: functional, cell-based
How it was run: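 HepG2 cells treated at 20 µM for 12 or 24 h, with untreated 24 h control. Incubated with JC-1 (5 µg/ml) at 37 °C for 20 min, rinsed in PBS. Green (515–545 nm) and red (570–600 nm) emission imaged by fluorescence microscopy; depolarization taken as a rise in green/red ratio.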

HepG2 [7] = assay: Induction of apoptosis in human HepG2 cells assessed as late apoptotic cells at 10 uM after 12 hrs by flow cytometry (reference value: 6.9 %); type: functional; how it was run: as §2
HepG2 [8] = assay: Induction of apoptosis in human HepG2 cells assessed as necrotic cells at 10 uM after 12 hrs by flow cytometry (reference value: 2.3 %); type: functional; how it was run: as §2
HepG2 [9] = assay: Induction of apoptosis in human HepG2 cells after 12 hrs by flow cytometry; type: functional, cell-based; how it was run: as §2
HepG2 [10] = assay: Induction of apoptosis in human HepG2 cells assessed as early apoptotic cells at 20 uM after 12 hrs by flow cytometry (reference value: 2.1 %); type: functional; how it was run: as §2
HepG2 [11] = assay: Induction of apoptosis in human HepG2 cells assessed as late apoptotic cells at 20 uM after 12 hrs by flow cytometry (reference value: 6.9 %); type: functional; how it was run: as §2
HepG2 [12] = assay: Induction of apoptosis in human HepG2 cells assessed as necrotic cells at 20 uM after 12 hrs by flow cytometry (reference value: 2.3 %); type: functional; how it was run: as §2
HepG2 [13] = assay: Cell cycle arrest in human HepG2 cells assessed as accumulation at G1 phase at 20 uM after 12 hrs using propidium iodide staining by flow cytometry (reference value: 41.51 %); type: functional
HepG2 [14] = assay: Cell cycle arrest in human HepG2 cells assessed as accumulation at G2 phase at 20 uM after 12 hrs using propidium iodide staining by flow cytometry (reference value: 6.20 %); type: functional
HepG2 [15] = assay: Cell cycle arrest in human HepG2 cells assessed as accumulation at S phase at 20 uM after 12 hrs using propidium iodide staining by flow cytometry (reference value: 52.28 %); type: functional
HepG2 [16] = assay: Cell cycle arrest in human HepG2 cells assessed as accumulation at G1 phase at 20 uM after 24 hrs using propidium iodide staining by flow cytometry (reference value: 41.51 %); type: functional
HepG2 [17] = assay: Cell cycle arrest in human HepG2 cells assessed as accumulation at G2 phase at 20 uM after 24 hrs using propidium iodide staining by flow cytometry (reference value: 6.20 %); type: functional
HepG2 [18] = assay: Cell cycle arrest in human HepG2 cells assessed as accumulation at S phase at 20 uM after 24 hrs using propidium iodide staining by flow cytometry (reference value: 52.28 %); type: functional
HepG2 [19] = assay: Induction of apoptosis in human HepG2 cells assessed as generation of intracellular ROS at 20 uM after 12 to 24 hrs by fluorescence microscopy; type: functional, cell-based
How it was run: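 HepG2 cells treated at 20 µM for 12 or 24 h, with untreated 24 h control. Loaded with 20 µM DCFH-DA in cell-free medium at 37 °C for 30 min in the dark, then washed in PBS. DCF fluorescence imaged by fluorescence microscopy at 485 nm excitation and 538 nm emission.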

HepG2 [20] = assay: Induction of apoptosis in human HepG2 cells assessed as caspase-3 expression at 20 uM by qRT-PCR analysis; type: functional, cell-based; conditions: TDE = time-dependent effect
How it was run: (§3)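 Total RNA extracted from HepG2 cells […]. Transcripts quantified by real-time RT-PCR, with Ct values normalized to actin by the ΔCt method. Run in triplicate per group.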

HepG2 [21] = assay: Induction of apoptosis in human HepG2 cells assessed as caspase-8 expression at 20 uM by qRT-PCR analysis; type: functional, cell-based; conditions: TDE = time-dependent effect; how it was run: as §3
HepG2 [22] = assay: Induction of apoptosis in human HepG2 cells assessed as increase in Bax level after 24 hrs by Western blot analysis; type: functional, cell-based
How it was run: (§4)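 HepG2 cells grown to 80–90% confluence, then kept 12 h in 0.1% FCS RPMI 1640. Exposed 24 h at 5, 10 or 20 µM. Cell extracts run on SDS-polyacrylamide gels, transferred to nitrocellulose and probed with primary antibodies against cytochrome c, Bax, Bcl-2, caspase-9, caspase-3 and cleaved PARP.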

HepG2 [23] = assay: Induction of apoptosis in human HepG2 cells assessed as decrease in Bcl-2 level after 24 hrs by Western blot analysis; type: functional, cell-based; how it was run: as §4
HepG2 [24] = assay: Induction of apoptosis in human HepG2 cells assessed as accumulation of cytochrome c in cytosol at 5 to 20 uM after 24 hrs by Western blot analysis; type: functional, cell-based; how it was run: as §4
HepG2 [25] = assay: Induction of apoptosis in human HepG2 cells assessed as increase in caspase-9 level at 5 to 20 uM after 24 hrs by Western blot analysis; type: functional, cell-based; how it was run: as §4
HepG2 [26] = assay: Induction of apoptosis in human HepG2 cells assessed as increase in caspase-3 level at 5 to 20 uM after 24 hrs by Western blot analysis; type: functional, cell-based; how it was run: as §4

## C[C@H]1[C@H](C)CC[C@]2(C(=O)Nc3cccc(F)c3)CC[C@]3(C)C(=CC(=O)[C@@H]4[C@@]5(C)C[C@@H](O)[C@H](O)[C@@](C)(CO)[C@@H]5CC[C@]43C)[C@H]12
MGC-803
  IC50: 14.3 µM
NCI-H460
  IC50: 23.6 µM
HepG2 [1]
  IC50: 5.97 µM
HeLa
  IC50: 28.2 µM
[2]
  IC50: 14.1 µM
HUVEC
  IC50: > 100 µM
HepG2 [3]
  Activity: 7.2%
HepG2 [4]
  Activity: Active
HepG2 [5]
  Activity: Active
HepG2 [6]
  Activity: Active
HepG2 [7]
  Activity: 6.6%
HepG2 [8]
  Activity: 2.2%
HepG2 [9]
  Activity: Dose-dependent effect
HepG2 [10]
  Activity: 25%
HepG2 [11]
  Activity: 9%
HepG2 [12]
  Activity: 2.6%
HepG2 [13]
  Activity: 55.29%
HepG2 [14]
  Activity: 6.09%
HepG2 [15]
  Activity: 38.62%
HepG2 [16]
  Activity: 65.58%
HepG2 [17]
  Activity: 5.56%
HepG2 [18]
  Activity: 28.86%
HepG2 [19]
  Activity: Active
HepG2 [20]
  Activity: tde
HepG2 [21]
  Activity: tde
HepG2 [22]
  Activity: Dose-dependent effect
HepG2 [23]
  Activity: Dose-dependent effect
HepG2 [24]
  Activity: Active
HepG2 [25]
  Activity: Active
HepG2 [26]
  Activity: Active
